Measurements taken from ChEMBL document CHEMBL4400518, “Synthesis, antimicrobial and cytotoxic activities, and molecular docking studies of N-arylsulfonylindoles containing an aminoguanidine, a semicarbazide, and a thiosemicarbazide moiety” (Eur J Med Chem, 2019).
Values after ≈ are worked out from the molar mass of the structure shown.

Legend:
Format in all cases: functional
Streptococcus pyogenes = assay: Antibacterial activity against Streptococcus pyogenes CMCC 32067 measured after 24 hrs by ELISA; conditions: CMCC 32067, 24 h
Procedure, shortened: (§1)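 Broth microdilution MIC. Mid-log bacteria in MHB or TSB diluted 1000-fold, inoculated at 10^5 CFU/mL. Compounds added from DMSO stocks; final DMSO at most 0.05%. Incubation 24 h at 37 °C. Growth read as absorbance at 630 nm. MIC taken as the lowest concentration giving complete growth inhibition. Three independent experiments.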

Streptococcus pneumoniae = assay: Antibacterial activity against Streptococcus pneumoniae CMCC 31968 measured after 24 hrs by ELISA; conditions: CMCC 31968, 24 h
Enterococcus faecalis = assay: Antibacterial activity against Enterococcus faecalis CMCC 29212 measured after 24 hrs by ELISA; conditions: CMCC 29212, 24 h; procedure, shortened: as §1
Staphylococcus aureus [1] = assay: Antibacterial activity against Staphylococcus aureus CMCC(B) 26003 measured after 24 hrs by ELISA; conditions: CMCC(B) 26003, 24 h; procedure, shortened: as §1
Bacillus subtilis = assay: Antibacterial activity against Bacillus subtilis CMCC 63501 measured after 24 hrs by ELISA; conditions: CMCC 63501, 24 h; procedure, shortened: as §1
Pseudomonas aeruginosa [2] = assay: Antibacterial activity against Pseudomonas aeruginosa CMCC 27853 measured after 24 hrs by ELISA; conditions: CMCC 27853, 24 h; procedure, shortened: as §1
Staphylococcus aureus [3] = assay: Antibacterial activity against Staphylococcus aureus CMCC 25923 measured after 24 hrs by ELISA; conditions: CMCC 25923, 24 h; procedure, shortened: as §1
Escherichia coli [4] = assay: Antibacterial activity against Escherichia coli CMCC 25922 measured after 24 hrs by ELISA; conditions: CMCC 25922, 24 h; procedure, shortened: as §1
Escherichia coli [5] = assay: Antibacterial activity against Escherichia coli CMCC 44568 measured after 24 hrs by ELISA; conditions: CMCC 44568, 24 h; procedure, shortened: as §1
Pseudomonas aeruginosa [6] = assay: Antibacterial activity against Pseudomonas aeruginosa CMCC 10104 measured after 24 hrs by ELISA; conditions: CMCC 10104, 24 h; procedure, shortened: as §1

Structure (SMILES) | MIC (Streptococcus pyogenes) [µM] | MIC (Streptococcus pneumoniae) [µM] | MIC (Enterococcus faecalis) [µM] | MIC (Staphylococcus aureus [1]) [µM] | MIC (Bacillus subtilis) [µM] | MIC (Pseudomonas aeruginosa [2]) [µM] | MIC (Staphylococcus aureus [3]) [µM] | MIC (Escherichia coli [4]) [µM] | MIC (Escherichia coli [5]) [µM] | MIC (Pseudomonas aeruginosa [6]) [µM]
CC/C(=N/NC(=N)N)c1cn(S(=O)(=O)c2ccccc2)c2ccc(Br)cc12 | > 286 | 1.12 (≈ 0.502 µg/mL) | 8.95 (≈ 4.01 µg/mL) | 4.47 (≈ 2 µg/mL) | 4.47 (≈ 2 µg/mL) | > 286 | 4.47 (≈ 2 µg/mL) | 17.9 (≈ 8.03 µg/mL) | 4.47 (≈ 2 µg/mL) | > 286
C/C(=N/NC(N)=S)c1cn(S(=O)(=O)c2ccccc2)c2ccc(Br)cc12 | > 284 | > 284 | > 284 | 284 (≈ 128 µg/mL) | 284 (≈ 128 µg/mL) | > 284 | > 284 | > 284 | > 284 | > 284
C/C(=N/NC(N)=O)c1cn(S(=O)(=O)c2ccccc2)c2ccccc12 | > 360 | > 360 | > 360 | 360 (≈ 128 µg/mL) | 89.9 (≈ 32 µg/mL) | > 360 | > 360 | > 360 | > 360 | > 360
CC/C(=N/NC(N)=O)c1cn(S(=O)(=O)c2ccc(C)cc2)c2ccc(Br)cc12 | > 277 | > 277 | > 277 | > 277 | > 277 | > 277 | > 277 | > 277 | > 277 | > 277
CC/C(=N/NC(N)=S)c1cn(S(=O)(=O)c2ccccc2)c2ccc(Br)cc12 | > 276 | > 276 | > 276 | 276 (≈ 128 µg/mL) | 69 (≈ 32.1 µg/mL) | 276 (≈ 128 µg/mL) | > 276 | > 276 | > 276 | > 276
Cc1ccc(S(=O)(=O)n2cc(/C=N\NC(N)=S)c3ccccc32)cc1 | > 343 | > 343 | > 343 | 343 (≈ 128 µg/mL) | > 343 | 343 (≈ 128 µg/mL) | > 343 | > 343 | > 343 | > 343
NC(=S)N/N=C\c1cn(S(=O)(=O)c2ccccc2)c2ccccc12 | > 358 | > 358 | > 358 | 179 (≈ 64.1 µg/mL) | > 358 | 358 (≈ 128 µg/mL) | > 358 | > 358 | > 358 | > 358
CC/C(=N/NC(N)=O)c1cn(S(=O)(=O)c2ccc(C)cc2)c2ccccc12 | > 333 | > 333 | > 333 | 333 (≈ 128 µg/mL) | 333 (≈ 128 µg/mL) | > 333 | 83.3 (≈ 32 µg/mL) | > 333 | > 333 | > 333
CC/C(=N/NC(N)=O)c1cn(S(=O)(=O)c2ccccc2)c2ccccc12 | > 346 | > 346 | > 346 | > 346 | > 346 | > 346 | 346 (≈ 128 µg/mL) | > 346 | > 346 | > 346
CC/C(=N/NC(N)=S)c1cn(S(=O)(=O)c2ccc(C)cc2)c2ccccc12 | > 320 | > 320 | > 320 | 320 (≈ 128 µg/mL) | > 320 | > 320 | 320 (≈ 128 µg/mL) | > 320 | > 320 | > 320
Cc1ccc(S(=O)(=O)n2cc(/C=N\NC(N)=O)c3ccccc32)cc1 | > 360 | > 360 | > 360 | 44.9 (≈ 16 µg/mL) | 44.9 (≈ 16 µg/mL) | 360 (≈ 128 µg/mL) | 180 (≈ 64.1 µg/mL) | 360 (≈ 128 µg/mL) | 360 (≈ 128 µg/mL) | > 360
CC/C(=N/NC(N)=S)c1cn(S(=O)(=O)c2ccc(C)cc2)c2ccc(Br)cc12 | > 268 | > 268 | > 268 | 134 (≈ 64.2 µg/mL) | > 268 | > 268 | 268 (≈ 128 µg/mL) | 268 (≈ 128 µg/mL) | 268 (≈ 128 µg/mL) | > 268
CC/C(=N/NC(N)=O)c1cn(S(=O)(=O)c2ccccc2)c2ccc(Br)cc12 | > 286 | > 286 | > 286 | > 286 | > 286 | > 286 | > 286 | > 286 | > 286 | > 286
Cc1ccc(S(=O)(=O)n2cc(/C=N\NC(N)=O)c3cc(Br)ccc32)cc1 | > 295 | > 295 | > 295 | 295 (≈ 128 µg/mL) | 9.22 (≈ 4.01 µg/mL) | > 295 | > 295 | > 295 | > 295 | > 295
CC/C(=N/NC(=N)N)c1cn(S(=O)(=O)c2ccc(C)cc2)c2ccccc12 | 5.22 (≈ 2 µg/mL) | 83.5 (≈ 32 µg/mL) | 20.9 (≈ 8.01 µg/mL) | 5.22 (≈ 2 µg/mL) | 10.4 (≈ 4 µg/mL) | 334 (≈ 128 µg/mL) | 10.4 (≈ 4 µg/mL) | 20.9 (≈ 8.01 µg/mL) | 20.9 (≈ 8.01 µg/mL) | > 334
NC(=S)N/N=C\c1cn(S(=O)(=O)c2ccccc2)c2ccc(Br)cc12 | > 294 | > 294 | > 294 | 294 (≈ 128 µg/mL) | > 294 | > 294 | > 294 | > 294 | > 294 | > 294
C/C(=N/NC(N)=O)c1cn(S(=O)(=O)c2ccc(C)cc2)c2ccc(Br)cc12 | > 286 | > 286 | > 286 | 286 (≈ 128 µg/mL) | 8.93 (≈ 4.01 µg/mL) | > 286 | > 286 | > 286 | > 286 | > 286
C/C(=N/NC(N)=S)c1cn(S(=O)(=O)c2ccccc2)c2ccccc12 | > 344 | > 344 | > 344 | 344 (≈ 128 µg/mL) | 172 (≈ 64.1 µg/mL) | 344 (≈ 128 µg/mL) | 344 (≈ 128 µg/mL) | 344 (≈ 128 µg/mL) | 344 (≈ 128 µg/mL) | > 344
C/C(=N/NC(N)=O)c1cn(S(=O)(=O)c2ccc(C)cc2)c2ccccc12 | > 346 | > 346 | > 346 | 346 (≈ 128 µg/mL) | 346 (≈ 128 µg/mL) | > 346 | > 346 | > 346 | > 346 | > 346
C/C(=N/NC(=N)N)c1cn(S(=O)(=O)c2ccccc2)c2ccccc12 | 22.5 (≈ 8.01 µg/mL) | 1.4 (≈ 0.498 µg/mL) | 45.1 (≈ 16 µg/mL) | 22.5 (≈ 8.01 µg/mL) | 22.5 (≈ 8.01 µg/mL) | 90.1 (≈ 32 µg/mL) | 22.5 (≈ 8.01 µg/mL) | 45.1 (≈ 16 µg/mL) | 11.3 (≈ 4.01 µg/mL) | 45.1 (≈ 16 µg/mL)
